Assay results taken from ChEMBL document CHEMBL1148782, “Inhibitors of tumor progression loci-2 (Tpl2) kinase and tumor necrosis factor alpha (TNF-alpha) production: selectivity and in vivo antiinflammatory activity of novel 8-substituted-4-anilino-6-aminoquinoline-3-carbonitriles” (J Med Chem, 2007).

Columns and labels:
Blood = experiment: Inhibition of LPS-stimulated TNFalpha production in human blood; type: functional
[1] = target: Epidermal growth factor receptor (Homo sapiens, UniProt P00533)
Monocyte = experiment: Inhibition of LPS-stimulated TNFalpha production in monocytes; type: functional, Homo sapiens
[2] = target: Mitogen-activated protein kinase kinase kinase 8 (Homo sapiens, UniProt P41279); experiment: Inhibition of Tpl2 by ELISA
[3] = target: Proto-oncogene tyrosine-protein kinase Src (Homo sapiens, UniProt P12931); experiment: Inhibition of Src
[4] = target: cAMP-dependent protein kinase (PKA) (Homo sapiens, UniProt P22694+P17612+P22612); experiment: Inhibition of PKA; type: protein assay
[5] = target: Ribosomal protein S6 kinase beta-1 (Homo sapiens, UniProt P23443); experiment: Inhibition of S6K
CYP3A4 = CYP3A4 (Homo sapiens, UniProt P08684); experiment: Inhibition of CYP3A4 at 3 uM; type: ADME
[6] = target: MAP kinase-activated protein kinase 2 (Homo sapiens, UniProt P49137); experiment: Inhibition of MK2
[7] = target: Mitogen-activated protein kinase 14 (Homo sapiens, UniProt Q16539); experiment: Inhibition of p38alpha
[8] = target: Protein kinase C alpha type (Homo sapiens, UniProt P17252); experiment: Inhibition of PKCalpha
Rattus norvegicus = experiment: AUC (0 to infinity) in Sprague-Dawley rat at 25 mg/kg, po; type: ADME, organism-based, Plasma; parameters: dose 25 mg/kg, route oral; conditions: in vivo
How it was run: (§1)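 Female Sprague-Dawley rats were dosed by the iv or oral route. Parameters are reported as means of individual-animal pharmacokinetic values.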

[9] = Volume of distribution at steady state in Sprague-Dawley rat at 5 mg/kg, iv; type: ADME, organism-based; parameters: dose 5 mg/kg, route intravenous; conditions: in vivo, read-out: Vss; how it was run: as §1
[10] = Plasma clearance in Sprague-Dawley rat at 5 mg/kg, iv; type: ADME, organism-based; parameters: dose 5 mg/kg, route intravenous; how it was run: as §1
CaM kinase II = CaM kinase II (Homo sapiens, UniProt Q13557+Q13555+Q13554+Q9UQM7)
[11] = Half life in Sprague-Dawley rat at 5 mg/kg, iv; type: ADME, organism-based; parameters: dose 5 mg/kg, route intravenous; conditions: in vivo; how it was run: as §1
[12] = Permeability at pH 7.4 by PAMPA method; type: ADME; conditions: read-out: permeability
How it was run: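 Passive permeability was measured by high-resolution PAMPA at pH 7.4.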

[13] = Bioavailability in Sprague-Dawley rat at 25 mg/kg, po; type: ADME, organism-based; conditions: in vivo; how it was run: as §1
physchem = conditions: buffer, pH 7.4
Cytochrome P450 3A4 = Cytochrome P450 3A4 (Homo sapiens, UniProt P08684)
[14] = Half life in Sprague-Dawley rat at 25 mg/kg, po; type: ADME, organism-based; parameters: dose 25 mg/kg, route oral; conditions: in vivo; how it was run: as §1
[15] = target: Mitogen-activated protein kinase 8 (Homo sapiens, UniProt P45983); experiment: Inhibition of Jnk1
[16] = Metabolic stability in mouse liver microsomes; type: ADME, Microsome
How it was run: (§2)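 Compound was incubated with liver microsomes from the stated species. Stability is expressed as parent half-life (t1/2, min). Metabolites were also profiled.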

[17] = Metabolic stability in human liver microsomes; type: ADME, Microsome; how it was run: as §2
[18] = Metabolic stability in rat liver microsomes; type: ADME, Microsome; how it was run: as §2

Sequence of Mitogen-activated protein kinase kinase kinase 8 (P41279 whole entry): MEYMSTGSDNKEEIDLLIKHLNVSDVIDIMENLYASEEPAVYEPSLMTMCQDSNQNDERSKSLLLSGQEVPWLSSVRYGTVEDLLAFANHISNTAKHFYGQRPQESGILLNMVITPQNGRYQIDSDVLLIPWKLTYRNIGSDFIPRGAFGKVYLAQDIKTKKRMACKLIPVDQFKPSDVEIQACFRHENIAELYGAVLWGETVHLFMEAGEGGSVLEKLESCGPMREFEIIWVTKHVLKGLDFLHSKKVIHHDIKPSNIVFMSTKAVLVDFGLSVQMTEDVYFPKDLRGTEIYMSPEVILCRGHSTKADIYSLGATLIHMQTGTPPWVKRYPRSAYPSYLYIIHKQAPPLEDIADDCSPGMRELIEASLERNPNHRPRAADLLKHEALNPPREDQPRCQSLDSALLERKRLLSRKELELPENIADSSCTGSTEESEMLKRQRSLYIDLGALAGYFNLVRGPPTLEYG
Sequence of Ribosomal protein S6 kinase beta-1 (P23443 whole entry): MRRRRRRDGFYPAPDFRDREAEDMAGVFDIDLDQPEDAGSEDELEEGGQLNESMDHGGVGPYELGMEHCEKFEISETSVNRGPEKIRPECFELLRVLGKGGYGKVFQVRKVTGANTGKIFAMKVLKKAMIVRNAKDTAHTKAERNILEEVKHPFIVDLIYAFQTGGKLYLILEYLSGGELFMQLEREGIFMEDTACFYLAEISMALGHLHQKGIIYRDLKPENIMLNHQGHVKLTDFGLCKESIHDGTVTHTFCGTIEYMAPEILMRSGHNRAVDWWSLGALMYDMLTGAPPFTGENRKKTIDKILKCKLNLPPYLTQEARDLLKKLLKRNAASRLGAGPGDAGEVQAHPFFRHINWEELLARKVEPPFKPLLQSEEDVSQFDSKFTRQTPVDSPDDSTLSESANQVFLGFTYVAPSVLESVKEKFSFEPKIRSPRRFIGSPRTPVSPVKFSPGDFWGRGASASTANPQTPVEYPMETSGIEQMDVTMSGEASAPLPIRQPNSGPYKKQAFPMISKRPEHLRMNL
Sequence of MAP kinase-activated protein kinase 2 (P49137 whole entry): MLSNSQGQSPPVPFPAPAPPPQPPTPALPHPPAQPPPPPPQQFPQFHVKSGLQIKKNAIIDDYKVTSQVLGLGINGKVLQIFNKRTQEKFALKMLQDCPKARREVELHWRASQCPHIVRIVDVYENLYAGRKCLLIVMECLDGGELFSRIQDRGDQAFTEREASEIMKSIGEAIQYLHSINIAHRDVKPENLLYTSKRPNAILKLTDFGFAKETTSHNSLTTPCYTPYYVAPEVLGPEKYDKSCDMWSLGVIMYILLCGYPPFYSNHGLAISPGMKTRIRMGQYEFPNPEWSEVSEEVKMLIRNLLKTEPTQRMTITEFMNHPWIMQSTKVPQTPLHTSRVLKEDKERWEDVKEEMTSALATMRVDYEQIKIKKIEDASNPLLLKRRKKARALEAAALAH
Sequence of Epidermal growth factor receptor (P00533 whole entry): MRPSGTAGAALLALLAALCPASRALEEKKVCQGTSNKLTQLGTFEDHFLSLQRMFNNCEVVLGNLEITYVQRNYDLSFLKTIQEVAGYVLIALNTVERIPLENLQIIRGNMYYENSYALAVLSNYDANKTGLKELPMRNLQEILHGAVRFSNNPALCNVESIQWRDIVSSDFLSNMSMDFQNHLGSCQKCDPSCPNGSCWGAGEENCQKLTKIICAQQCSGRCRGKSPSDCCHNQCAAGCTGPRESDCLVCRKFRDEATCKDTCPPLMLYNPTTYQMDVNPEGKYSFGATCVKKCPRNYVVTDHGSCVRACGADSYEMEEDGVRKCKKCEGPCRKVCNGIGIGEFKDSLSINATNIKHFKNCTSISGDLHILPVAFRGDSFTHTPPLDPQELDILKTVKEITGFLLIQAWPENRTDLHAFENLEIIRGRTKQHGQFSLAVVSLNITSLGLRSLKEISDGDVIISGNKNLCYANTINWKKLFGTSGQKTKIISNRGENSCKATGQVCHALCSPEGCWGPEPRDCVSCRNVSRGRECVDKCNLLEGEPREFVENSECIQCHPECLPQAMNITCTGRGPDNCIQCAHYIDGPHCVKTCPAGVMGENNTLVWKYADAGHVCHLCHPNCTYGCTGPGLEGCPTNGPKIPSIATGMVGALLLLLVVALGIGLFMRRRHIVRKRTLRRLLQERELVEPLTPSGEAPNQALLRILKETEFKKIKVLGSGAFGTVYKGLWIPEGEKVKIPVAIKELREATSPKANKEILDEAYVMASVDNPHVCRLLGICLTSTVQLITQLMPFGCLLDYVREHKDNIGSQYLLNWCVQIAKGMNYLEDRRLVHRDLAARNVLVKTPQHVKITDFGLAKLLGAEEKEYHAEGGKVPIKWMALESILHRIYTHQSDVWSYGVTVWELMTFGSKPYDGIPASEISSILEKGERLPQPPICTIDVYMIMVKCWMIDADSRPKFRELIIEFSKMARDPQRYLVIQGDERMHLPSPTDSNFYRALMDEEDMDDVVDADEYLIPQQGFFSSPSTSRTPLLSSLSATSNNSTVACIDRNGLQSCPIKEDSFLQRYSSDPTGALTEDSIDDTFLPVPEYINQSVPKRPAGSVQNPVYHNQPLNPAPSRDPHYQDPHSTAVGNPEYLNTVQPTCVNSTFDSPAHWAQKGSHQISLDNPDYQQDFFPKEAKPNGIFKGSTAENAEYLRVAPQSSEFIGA
Sequence of Proto-oncogene tyrosine-protein kinase Src (P12931 2-536 limits assumed): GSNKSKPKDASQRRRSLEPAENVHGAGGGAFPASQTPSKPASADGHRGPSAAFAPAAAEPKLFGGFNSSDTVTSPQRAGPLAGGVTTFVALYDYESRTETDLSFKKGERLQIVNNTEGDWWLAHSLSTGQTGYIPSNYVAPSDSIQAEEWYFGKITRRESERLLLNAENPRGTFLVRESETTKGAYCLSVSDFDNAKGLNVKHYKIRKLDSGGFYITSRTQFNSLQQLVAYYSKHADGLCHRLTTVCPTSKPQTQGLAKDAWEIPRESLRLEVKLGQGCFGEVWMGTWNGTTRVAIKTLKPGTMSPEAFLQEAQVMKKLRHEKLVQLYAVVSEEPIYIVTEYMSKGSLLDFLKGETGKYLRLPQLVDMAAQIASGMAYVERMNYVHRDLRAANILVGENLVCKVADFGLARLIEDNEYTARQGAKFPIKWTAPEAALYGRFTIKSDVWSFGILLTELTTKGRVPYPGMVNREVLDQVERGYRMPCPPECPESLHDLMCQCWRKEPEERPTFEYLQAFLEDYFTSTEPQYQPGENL
Sequence of Mitogen-activated protein kinase 14 (Q16539 whole entry): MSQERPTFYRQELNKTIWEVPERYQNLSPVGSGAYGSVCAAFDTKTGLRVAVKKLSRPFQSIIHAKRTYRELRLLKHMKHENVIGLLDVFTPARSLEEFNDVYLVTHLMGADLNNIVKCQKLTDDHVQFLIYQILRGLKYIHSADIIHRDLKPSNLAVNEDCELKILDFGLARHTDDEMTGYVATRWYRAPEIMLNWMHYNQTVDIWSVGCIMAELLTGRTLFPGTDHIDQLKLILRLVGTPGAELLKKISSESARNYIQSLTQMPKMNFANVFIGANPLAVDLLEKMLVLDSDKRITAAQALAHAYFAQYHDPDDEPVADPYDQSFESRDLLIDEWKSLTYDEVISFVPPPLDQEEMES
Sequence of CYP3A4 (P08684 whole entry): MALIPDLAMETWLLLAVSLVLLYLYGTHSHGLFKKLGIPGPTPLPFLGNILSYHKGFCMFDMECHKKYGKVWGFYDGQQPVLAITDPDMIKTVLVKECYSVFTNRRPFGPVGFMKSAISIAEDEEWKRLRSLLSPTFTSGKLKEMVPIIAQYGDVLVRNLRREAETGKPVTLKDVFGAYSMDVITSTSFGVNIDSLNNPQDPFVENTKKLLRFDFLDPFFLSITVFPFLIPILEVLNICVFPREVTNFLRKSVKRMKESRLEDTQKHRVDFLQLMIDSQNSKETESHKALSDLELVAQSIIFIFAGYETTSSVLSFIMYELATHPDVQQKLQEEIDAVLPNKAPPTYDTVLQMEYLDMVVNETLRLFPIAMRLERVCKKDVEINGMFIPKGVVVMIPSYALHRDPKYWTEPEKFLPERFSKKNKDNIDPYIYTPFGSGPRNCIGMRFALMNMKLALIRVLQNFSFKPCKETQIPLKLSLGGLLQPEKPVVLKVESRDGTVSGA
Sequence of Cytochrome P450 3A4 (P08684 whole entry): as above

COc1cc(NCc2c[nH]cn2)cc2c(Nc3ccc(F)c(Cl)c3)c(C#N)cnc12
Activity (Blood): >10 µM | IC50 [1]: 2.08 µM | Inhibitory concentration (Monocyte): 3000 nM | IC50 [2]: 0.13 µM

C[S+]([O-])c1cc(NCc2c[nH]cn2)cc2c(Nc3ccc(F)c(Cl)c3)c(C#N)cnc12 (stereo not drawn)
Activity (Blood): 13.3 µM | IC50 [1]: 5 µM | Inhibitory concentration (Monocyte): 2130 nM

CN(C)C(=O)c1cc(NCc2c[nH]cn2)cc2c(Nc3ccc(F)c(Cl)c3)c(C#N)cnc12
Activity (Blood): >10 µM | IC50 [1]: > 20 µM | Inhibitory concentration (Monocyte): >1000 nM

N#Cc1cnc2c(OCC(O)CO)cc(NCc3cnc[nH]3)cc2c1Nc1ccc(F)c(Cl)c1 (stereo not drawn)
IC50 [2]: 0.83 µM

N#Cc1cnc2c(Cl)cc(NCCc3c[nH]cn3)cc2c1Nc1ccc(F)c(Cl)c1
Activity (Blood): >20 µM

N#Cc1cnc2c(Br)cc(NC(=O)Cc3cnc[nH]3)cc2c1Nc1ccc(F)c(Cl)c1
IC50 [2]: > 5 µM

N#Cc1cnc2c(Cl)cc(NCc3cccnc3)cc2c1Nc1ccc(F)c(Cl)c1
Activity (Blood): 20 µM | IC50 [1]: > 5 µM | Inhibitory concentration (Monocyte): >1000 nM

N#Cc1cnc2c(F)cc(NCc3c[nH]cn3)cc2c1Nc1ccc(F)c(Cl)c1
Activity (Blood): >10 µM | IC50 [3]: 20 µM | IC50 [4]: 10.3 µM | IC50 [5]: > 40 µM | inhibition at 3 µM (CYP3A4): 96% | Inhibitory concentration (Monocyte): 510 nM | IC50 [2]: 0.02 µM | IC50 [6]: > 40 µM | IC50 [7]: > 40 µM | IC50 [8]: > 40 µM

Cn1cncc1CNc1cc(Cl)c2ncc(C#N)c(Nc3ccc(F)c(Cl)c3)c2c1
Activity (Blood): >20 µM

N#Cc1cnc2c(Cl)cc(NCC(=O)O)cc2c1Nc1ccc(F)c(Cl)c1
Activity (Blood): >20 µM | Inhibitory concentration (Monocyte): >5000 nM | IC50 [2]: 0.2 µM

N#Cc1cnc2c(Cl)cc(NCc3cccc[n+]3[O-])cc2c1Nc1ccc(F)c(Cl)c1
Activity (Blood): 11.4 µM | AUC/dose (Rattus norvegicus): < 10 ng·kg·h/mg/mL | Vd [9]: 1.6 L/kg | IC50 [3]: > 40 µM | IC50 [1]: 2.9 µM | IC50 [4]: > 40 µM | IC50 [5]: > 40 µM | clearance [10]: 38 mL/min/kg | IC50 (CaM kinase II): > 40 µM | half-life [11]: 0.8 h | Papp [12]: < 5 ×10⁻⁶ cm/s | bioavailability [13]: < 1% | solubility (physchem): < 10 µg/mL | IC50 (Cytochrome P450 3A4): 18 µM | Inhibitory concentration (Monocyte): 1500 nM | IC50 [6]: 40.1 µM | IC50 [7]: > 40 µM | IC50 [8]: > 40 µM | half-life [14]: 4.2 h

CC(=O)c1cc(NCc2c[nH]cn2)cc2c(Nc3ccc(F)c(Cl)c3)c(C#N)cnc12
Activity (Blood): >10 µM | IC50 [1]: 0.156 µM | Inhibitory concentration (Monocyte): 580 nM

CCc1[nH]cnc1CNc1cc(Cl)c2ncc(C#N)c(Nc3ccc(F)c(Cl)c3)c2c1
Activity (Blood): 7.5 µM

CN(C)CCCn1cc(CNc2cc(Br)c3ncc(C#N)c(Nc4ccc(F)c(Cl)c4)c3c2)nn1
Activity (Blood): 3.08 µM | AUC/dose (Rattus norvegicus): < 10 ng·kg·h/mg/mL | IC50 [3]: > 40 µM | IC50 [4]: > 40 µM | IC50 [5]: > 40 µM | IC50 [15]: > 40 µM | inhibition at 3 µM (CYP3A4): 66% | Inhibitory concentration (Monocyte): 221 nM | IC50 [6]: > 40 µM | IC50 [7]: > 40 µM | IC50 [8]: > 40 µM | half-life [14]: 2.6 h

Cn1nccc1CNc1cc(Br)c2ncc(C#N)c(Nc3ccc(F)c(Cl)c3)c2c1
Activity (Blood): >20 µM | Inhibitory concentration (Monocyte): 665 nM

N#Cc1cnc2c(Cl)cc(NCc3cnc[nH]3)cc2c1Nc1ccc(F)c(Cl)c1
Activity (Blood): 4.9 µM | AUC/dose (Rattus norvegicus): 24 ng·kg·h/mg/mL | Vd [9]: 2.4 L/kg | IC50 [3]: 19.9 µM | half-life [16]: 0.383 h | IC50 [4]: 40.1 µM | IC50 [5]: > 100 µM | clearance [10]: 19 mL/min/kg | half-life [17]: 0.517 h | IC50 (CaM kinase II): > 40 µM | half-life [11]: 4.4 h | Papp [12]: < 5 ×10⁻⁶ cm/s | half-life [18]: 0.583 h | bioavailability [13]: 2% | solubility (physchem): < 10 µg/mL | Inhibitory concentration (Monocyte): 350 nM | IC50 [2]: 0.02 µM | IC50 [6]: 40.2 µM | IC50 [7]: 11.2 µM | IC50 [8]: 23.4 µM | half-life [14]: 8.1 h
